Experimental findings from ChEMBL document CHEMBL3861973, “Caldoramide, a Modified Pentapeptide from the Marine Cyanobacterium Caldora penicillata” (J Nat Prod, 2016) are described below.

Bounds are passed on as bounds.

Assay [1] in a line: Cytotoxicity against oncogenic KRAS knockout human HCT116 cells assessed as reduction in cell viability measured after 48 hrs by MTT assay. The assay is classed as functional, cell-based. As to conditions: HCT-116, 48 h. The essentials:
(§1)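 Parental HCT116, HIF-1α/HIF-2α double-knockout and oncogenic-KRAS-knockout (wild-type KRAS) isogenic lines grown in DMEM + 10% FBS, 37 °C, 5% CO2. Seeded at 10,000 cells/well; compound added at various concentrations 24 h later.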
(In general: Tetrazolium dyes change colour on reduction, which living cells bring about.)

Assay [2] is described as follows: Cytotoxicity against human HCT116 cells assessed as reduction in cell viability measured after 48 hrs by MTT assay. The assay is classed as functional, cell-based. As to conditions: HCT-116, 48 h. In short, it runs like this: as §1
Assay [3] can be described thus: Cytotoxicity against human HIF1alpha and HIF2alpha deficit HCT116 cells assessed as reduction in cell viability measured after 48 hrs by MTT assay relative to parental HCT116 cells. The assay is classed as functional. As to conditions: HCT-116, 48 h. The essentials: (§2)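 Same isogenic HCT116 MTT set-up: cells in DMEM + 10% FBS at 37 °C, 5% CO2, 10,000 cells/well, dosed at graded concentrations after 24 h, MTT read 48 h post-treatment. Maximum efficacy in each knockout line expressed as percent of that in parental HCT116.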

Assay [4] in a line: Cytotoxicity against human HIF1alpha and HIF2alpha deficit HCT116 cells assessed as reduction in cell viability measured after 48 hrs by MTT assay. The assay is classed as functional, cell-based. The following applies: HCT-116, 48 h. The essentials: as §1
The nature of assay [5]: Cytotoxicity against oncogenic KRAS knockout human HCT116 cells expressing wild type KRAS assessed as reduction in cell viability measured after 48 hrs by MTT assay relative to parental HCT116 cells. As to conditions: HCT-116, 48 h. The assay is classed as functional. In short, it runs like this: as §2
Assay [6] is described as follows: Cytotoxicity against oncogenic KRAS knockout human HCT116 cells expressing wild type KRAS assessed as reduction in cell viability measured after 48 hrs by ATPlite 1step luminescence assay. The assay is classed as functional, cell-based. The following applies: HCT-116, 48 h. On the technique in general: In ATP-based viability assays light output follows the ATP content of the culture.

A short description of assay [7]: Cytotoxicity against human HIF1alpha and HIF2alpha deficit HCT116 cells assessed as reduction in cell viability measured after 48 hrs by ATPlite 1step luminescence assay. The class given is functional, cell-based. The following applies: HCT-116, 48 h.
A short description of assay [8]: Cytotoxicity against oncogenic KRAS knockout human HCT116 cells expressing wild type KRAS assessed as reduction in cell viability measured after 48 hrs by ATPlite 1step luminescence assay relative to parental HCT116 cells. The assay is classed as functional. As to conditions: HCT-116, 48 h.
Assay [9] is described as follows: Cytotoxicity against human HIF1alpha and HIF2alpha deficit HCT116 cells assessed as reduction of cell viability measured after 48 hrs by ATPlite 1step luminescence assay relative to parental HCT116 cells. The class given is functional. The following applies: HCT-116, 48 h.
Assay [10] is described as follows: Cytotoxicity against human HCT116 cells assessed as reduction in cell viability measured after 48 hrs by ATPlite 1step luminescence assay. The class given is functional, cell-based. As to conditions: HCT-116, 48 h.
The test system of assay [11] is HCT-116. The experiment in a line: Selectivity ratio of IC50 for human HIF1alpha and HIF2alpha deficit HCT116 cells to IC50 for human HCT116 cells. The assay is classed as functional.
Assay [12] deals with HCT-116. Kind of assay: Selectivity ratio of IC50 for oncogenic KRAS knockout human HCT116 cells to IC50 for human HCT116 cells. The assay is classed as functional.

Regarding `CC[C@H](C)[C@@H](C(=O)N1C(=O)C=C(OC)[C@@H]1Cc1ccccc1)N(C)C(=O)[C@H](C(C)C)N(C)C(=O)[C@@H](NC(=O)[C@H](C(C)C)N(C)C)C(C)C`, the half-maximal inhibitory concentration (IC50) (commonly the concentration that gives 50% inhibition) in assay [1] came out at 8.6 µM; in assay [2] it was 3.9 µM; in assay [4], 5.2 µM. For the same compound, the Emax in assay [3] is 67%; in assay [5], 100%.
With `CCCCCCCC(=O)SCC/C=C/[C@@H]1CC(=O)NCc2nc(cs2)C2=N[C@@](C)(CS2)C(=O)N[C@@H](C(C)C)C(=O)O1` [LARGAZOLE], the figures for the IC50 in assay [6], in assay [7] and in [10] were 0.0037 µM, 0.018 µM and 0.00641 µM, respectively. For the same compound, the Emax in [8] was 67%; in [9], 70%.
Regarding `CC[C@H](C)[C@@H]([C@@H](CC(=O)N1CCC[C@H]1[C@H](OC)[C@@H](C)C(=O)N[C@@H](Cc1ccccc1)c1nccs1)OC)N(C)C(=O)[C@@H](NC(=O)[C@H](C(C)C)N(C)C)C(C)C` [DOLASTATIN-10], the 50% inhibitory concentration (IC50) in assay [6] was 0.024 µM; in assay [7], 0.065 µM; in [10], 0.00048 µM. The Emax in assay [8] is 83%; in assay [9], 74%. Besides, the “Ratio IC50” value with HCT-116 [11] and in the assay on HCT-116 [12] was over 50 throughout.
